Ba/F3 V617F tox – reduced viability of JAK2V617F-dependent Ba/F3 cells, primary screen, JAK2V617F inhibitor project, cell-based, Ba/F3 EpoR-JAK2V617F, luminescence; inhibition, % at 5.6 µM; ATP luminescence; 1.1% of 220,000 active;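 active = inhibition above the campaign mean plus 3 SD over all tested compounds, cut at about 24% in these data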;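 also: cytokine-independent growth of Ba/F3 cells driven by EpoR plus mutant JAK2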
APP transl inh – inhibitors of APP translation via 5'UTR reporter, primary screen, APP 5'UTR luciferase, SH-SY5Y cells; SH-SY5Y APP 5'UTR-luciferase reporter, luminescence; 0.82% of 190,000 active; inhibition, % at 2 µM;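 active = inhibition above a set limit, derived from the sample mean plus 3 SD, cut at about 45% in these data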
IEC-6 tox – cytotoxicity in IEC-6 intestinal epithelial cells, primary screen, cytotoxicity control for KLF5 inhibitor project, cell-based, luminescence | IEC-6 cytotoxicity, luminescence viability | inhibition, % at 5 µM | 0.78% of 290,000 active; in the data active = inhibition above about 22%
BaF3 parental – parental Ba/F3 cell viability inhibition, counter-screen for JAK2V617F inhibitor project, murine pro-B, CellTiter-Glo luminescence | 1.1% of 220,000 active | CellTiter-Glo ATP luminescence | AID 1486, 2009 | inhibition, % at 5.6 µM;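 active = inhibition above a per-campaign cutoff, the mean inhibition of all tested compounds plus 3 SD, cut at about 27% in these data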
bCat nuc transl – modulators of beta-catenin nuclear translocation, primary screen, imaging, HeLa cells, immunofluorescence, high-content. nuclear translocation activity, % at 5 µM. 0.3% of 190,000 active;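 active = nuclear translocation activity above 50% at 5 µM, with a well cell count of 50 or more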;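 also: per-cell ratio of nuclear to cytoplasmic median beta-catenin stain intensity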
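test system = HeLa cells, endogenous beta-catenin | dosing = single 5 µM dose plus 0.02–20 µM confirmation series | times = compound treatment 24 h, 37°C, 5% CO2 | technique = beta-catenin immunofluorescence imaging with DAPI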
MT stabilizer – microtubule stabilizers in HeLa cells, primary screen, imaging, high-content imaging | HeLa tubulin immunostaining HCS, 24 h; share of cells brighter than vehicle mean+2SD | % tubulin-high responders, % at 10 µM | 0.83% of 200,000 active | AID 2205, 2009;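 active = plate Z-score above 3 for both tubulin-high and condensed-nucleus cell shares, with cell loss under 80%, at 10 µM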;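 also: anti alpha tubulin signal scored within the nucleus-defined area of each cell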
Of the large screens only hits and unclear results are named; the others gave an inactive call. Only some compounds are listed: those with a hit (about 2.2% of all), similar ones and a draw of the others.

Cc1ccc(S(=O)(=O)NCc2ccncc2)cc1C	Ba/F3 V617F tox 48.0, BaF3 parental 75.1
CCCCCCCCNC(=O)c1ccc(C)cc1	none
CCOC(=O)CNC(=O)Cn1cnc2c(nnn2-c2ccc(F)cc2)c1=O	BaF3 parental 95.8
CCS(=O)(=O)c1ccc(OC)c(N=Nc2ccc(O)c3ncccc23)c1	APP transl inh 67
COc1ccc(NC(=O)C(=O)NNC(=O)c2cccs2)cc1	APP transl inh 64.2
O=C1C(c2cc(=O)c3ccccc3[nH]2)=C(O)c2ccccc21	none
CC(C)CC(OC(=O)c1nsc(Cl)c1Cl)C(=O)NCC1CCCO1 (stereo not given)	none (no result: Ba/F3 V617F tox, APP transl inh, BaF3 parental, bCat nuc transl, MT stabilizer)
O=C(c1cccc(S(=O)(=O)N2CCCCCC2)c1)N1CCN(c2ccccc2)CC1	none
O=C(CCl)Nc1cccc(S(=O)(=O)N2CCCCCC2)c1	MT stabilizer 13
COc1cccc(CNC(=O)C2CCN(S(=O)(=O)c3ccc4c(c3)CC(C)N4C(C)=O)CC2)c1 (stereo not given)	none (no result: Ba/F3 V617F tox, APP transl inh, BaF3 parental, bCat nuc transl, MT stabilizer)
Cc1c(Cc2ccccc2)sc(/N=C/c2c(O)ccc3ccccc23)c1C(N)=O	none
CCOC(=O)c1c(NC(=O)c2ccc(S(=O)(=O)N3CCOCC3)cc2)sc2c1CCN(C)C2	BaF3 parental 32.9
O=C(COc1ccccc1Cl)Nc1nnc(S(=O)(=O)N2CCCC2)s1	none (no result: Ba/F3 V617F tox, APP transl inh, BaF3 parental, bCat nuc transl, MT stabilizer)
Cc1ccc(C)c(NC(=S)NCc2ccc3[nH]c4c(c3c2)CCCC4)c1	APP transl inh 47
O=C(Nc1nc(-c2ccc(-c3ccccc3)cc2)cs1)C1CCCO1 (stereo not given)	MT stabilizer 42.1 (no result: bCat nuc transl)
COc1ccc(CCNC(=S)Nc2cc(C)ccc2C)cc1	none (no result: bCat nuc transl)
O=S(=O)(c1cccs1)N1CCN(Cc2nc3ccccc3s2)CC1	none (no result: bCat nuc transl)
COc1ccc(CNC(=S)Nc2cc(C)ccc2C)cc1	APP transl inh 70
CCC1CCCCN1C(=O)c1sc2ncnc(N(CC)CC)c2c1C (stereo not given)	none
COc1cc(C2C3=C(CCCC3=O)Nc3ccc4ncccc4c32)ccc1O (stereo not given)	MT stabilizer 33
CCOc1ccc(N2CCc3c(C)nc(SC)nc32)cc1	bCat nuc transl 125.3, MT stabilizer 30.9
CC(C)c1ccc(/C=N/Nc2cc(N3CCOCC3)nc(N3CCOCC3)n2)cc1	none
CCN1CCN(CCOc2ccc(Cl)cc2)CC1	none
COc1ccc(S(=O)(=O)NC(C)C(=O)Nc2ccc3c(c2)OCCO3)cc1OC (stereo not given)	none (no result: Ba/F3 V617F tox, APP transl inh, BaF3 parental, bCat nuc transl, MT stabilizer)
COc1ccccc1NC(=O)c1csc(-n2nc(C)cc2C(F)(F)F)n1	none (no result: bCat nuc transl)
O=C(N/N=C/c1cccs1)C1COc2ccccc2O1 (stereo not given)	MT stabilizer 39.8
Cc1cc(NO)c(C(C)C)cc1N=O	Ba/F3 V617F tox 51.2, BaF3 parental 45.2
COC(=O)c1cc2c(=O)c3ccccc3oc2nc1/C=C/N(C)C	none (no result: Ba/F3 V617F tox, APP transl inh, BaF3 parental, bCat nuc transl, MT stabilizer)
CCOC(=O)CSC1=C(C#N)C(c2ccc3c(c2)OCO3)CC(=O)N1 (stereo not given)	MT stabilizer 49.4
NC(=S)n1[nH]c(-c2ccc([N+](=O)[O-])cc2)c(N=Nc2ccccc2[N+](=O)[O-])c1=O	BaF3 parental 46.0
CC(C)(C)C(=O)NC(=S)Nc1cccc(C(=O)O)c1	none
O=C(Nc1nc(-c2ccc(F)c(F)c2)cs1)Nc1ccc(F)cc1F	none (no result: Ba/F3 V617F tox, APP transl inh, BaF3 parental, bCat nuc transl, MT stabilizer)
O=C(NC(=S)Nc1cccc2cccnc12)c1ccccc1	BaF3 parental 101.6
CCN(C1CCCCC1)S(=O)(=O)c1ccc(S(=O)(=O)NCCc2ccncc2)cc1	none
Cc1cc(C(F)(F)F)n(-c2nc(C(=O)N/N=C/c3ccc(F)cc3)cs2)n1	MT stabilizer 49.1 (no result: bCat nuc transl)
CN(C)c1ccc(/C=N/N2CCN(c3ccccn3)CC2)cc1	Ba/F3 V617F tox 34.7, BaF3 parental 56.5 (no result: APP transl inh, MT stabilizer)
Cc1ccc(C)c(N=Nc2ccc(O)c3ncccc23)c1	none
COc1cccc(NC(=O)Nc2cccc(C(=O)O)c2)c1	APP transl inh 51.1
CSc1nc(C)c2c(n1)N(c1ccc(F)cc1)CC2	none
